{"source": "ChEMBL document CHEMBL1143386", "about": "“Prodrugs of perzinfotel with improved oral bioavailability” (J Med Chem, 2009)", "key": {"[1]": {"assay": "Chemical stability in simulated gastric fluid after 4 hrs", "format": "physicochemical", "conditions": "read-out: Stability", "method_in_brief": "(§1)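 Compound at 0.01 mg/mL final in a 9:1 mix of aqueous buffer (pH 1.0, 4.5, 6.6 or 7.4) or simulated gastric fluid with acetonitrile, held at 37 °C in the autosampler. Injected every 4 h over 24 h onto C8 HPLC. Percent remaining from peak area at 304 nm, corrected by internal standard; products confirmed by LC/MS (-ESI).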"}, "[2]": {"assay": "Chemical stability at pH 1 after 4 hrs", "format": "physicochemical", "conditions": "buffer, read-out: Stability", "method_in_brief": "as §1"}, "[3]": {"assay": "Chemical stability at pH 4.5 after 4 hrs", "format": "physicochemical", "conditions": "buffer, read-out: Stability", "method_in_brief": "as §1"}, "[4]": {"assay": "Chemical stability at pH 7.4 after 4 hrs", "format": "physicochemical", "conditions": "buffer, read-out: Stability", "method_in_brief": "as §1"}, "[5]": {"assay": "Chemical stability at pH 6.6 after 4 hrs", "format": "physicochemical", "conditions": "buffer, read-out: Stability", "method_in_brief": "as §1"}, "[6]": {"assay": "AUC (0 to 4 hrs) in Sprague-Dawley rat at 30 mg/kg, po", "format": "ADME, organism-based", "design": "time < 4 hr, dose 30 mg/kg, route oral", "conditions": "plasma", "method_in_brief": "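Male Sprague-Dawley rats given a single oral gavage dose, suspended in 2% Tween-80/0.5% methylcellulose in sterile water at 1 mL/kg. Plasma sampled at 0, 0.25, 0.5, 1, 2, 4 and 6 h; n = 2 at 0, 2, 4, 6 h and n = 3 at 0.25, 0.5, 1 h. Samples were stabilized with acetic acid/KF, acidified, extracted into n-butanol and quantified by LC/MS.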"}, "Plasma [7]": {"test_system": "Plasma", "assay": "Biodistribution in Sprague-Dawley rat plasma at 30 mg/kg, po after 0.5 hrs", "format": "ADME, organism-based", "design": "dose 30 mg/kg, route oral", "conditions": "in vivo", "method_in_brief": "(§2)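 Male Sprague-Dawley rats given [14C]-labelled compound by oral gavage (parent at 30 mg/kg, prodrug at 10 mg/kg). Blood, plasma and brain taken at 0.167, 0.5, 1, 4, 8 and 24 h (n = 3 rats/time point). Total radioactivity measured in each matrix. Metabolite profiles from HPLC with in-line radioactivity detection.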"}, "Plasma [8]": {"test_system": "Plasma", "assay": "Biodistribution in Sprague-Dawley rat plasma at 10 mg/kg, po after 0.167 hrs", "conditions": "in vivo"}, "Rattus norvegicus [9]": {"organism": "Rattus norvegicus", "assay": "Displacement of [3H]kainic acid from kainate receptor in rat frontal cortex at 100 uM", "format": "tissue-based", "method_in_brief": "(§3)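 Inhibition of radioligand binding at 100 µM. [3H]glycine with rat whole-brain membranes, [3H]kainate with rat frontal cortex membranes, and [3H]AMPA with rat forebrain membranes.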"}, "[10]": {"assay": "Cmax in Sprague-Dawley rat at 30 mg/kg, po", "format": "ADME, organism-based", "design": "dose 30 mg/kg, route oral", "conditions": "in vivo", "method_in_brief": "(§4)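 Male Sprague-Dawley rats fasted about 16 h, then dosed by oral gavage at 30 mg/kg as a suspension in 2% Tween-80/0.5% methylcellulose in water. Plasma sampled at 0–6 h (n = 2–3 per time point) and stabilized with acetic acid and KF. Samples acidified, extracted into n-butanol, and analysed by LC-MS.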"}, "Brain [11]": {"test_system": "Brain", "assay": "Biodistribution in Sprague-Dawley rat brain at 30 mg/kg, po after 0.167 hrs", "format": "ADME, organism-based", "design": "dose 30 mg/kg, route oral", "conditions": "in vivo", "method_in_brief": "as §2"}, "[12]": {"assay": "Tmax in Sprague-Dawley rat at 30 mg/kg, po", "format": "ADME, organism-based", "design": "dose 30 mg/kg, route oral", "conditions": "in vivo", "method_in_brief": "as §4"}, "Blood [13]": {"test_system": "Blood", "assay": "Biodistribution in Sprague-Dawley rat blood at 30 mg/kg, po after 0.5 hrs", "format": "ADME, organism-based", "design": "dose 30 mg/kg, route oral", "conditions": "in vivo", "method_in_brief": "as §2"}, "Brain [14]": {"test_system": "Brain", "assay": "Biodistribution in Sprague-Dawley rat brain at 30 mg/kg, po after 0.5 hrs", "format": "ADME, organism-based", "design": "dose 30 mg/kg, route oral", "conditions": "in vivo", "method_in_brief": "as §2"}, "[15]": {"assay": "Half life in Sprague-Dawley rat at 30 mg/kg, po", "format": "ADME, organism-based", "design": "dose 30 mg/kg, route oral", "conditions": "in vivo", "method_in_brief": "as §4"}, "[16]": {"assay": "AUC (0 to last) in Sprague-Dawley rat at 30 mg/kg, po", "conditions": "plasma"}, "Glutamate NMDA receptor": {"target": "Glutamate NMDA receptor", "assay": "Displacement of [3H]CGP-39653 from rat brain NMDA receptor", "method_in_brief": "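Competitive displacement of [3H]CGP-39653 at the NMDA recognition site, using rat whole-brain membranes.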"}, "Blood [17]": {"test_system": "Blood", "assay": "Biodistribution in Sprague-Dawley rat blood at 10 mg/kg, po after 0.167 hrs", "conditions": "in vivo"}, "Rattus norvegicus [18]": {"organism": "Rattus norvegicus", "assay": "Antinociceptive activity in Sprague-Dawley rat assessed as reversal of PGE2-induced thermal hypersensitivity after 0.5 hrs", "format": "functional", "method_in_brief": "(§5)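 Male Sprague-Dawley rats (200-250 g) fasted ~16 h and dosed orally in 2% Tween-80/0.5% methylcellulose (1 mL/kg) 0.5-48 h before intradermal PGE2 (0.1 mg in 50 µL). Tail-withdrawal latency was read 30 min later in water at 34-58 °C, with a 20 s cutoff. T10 from each rat's temperature-effect curve; within-subjects repeated-measures ANOVA, p < 0.05.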"}, "Rattus norvegicus [19]": {"organism": "Rattus norvegicus", "assay": "Displacement of [3H]AMPA from AMPA receptor in rat forebrain membrane at 100 uM", "format": "cell membranes", "method_in_brief": "as §3"}, "[20]": {"target": "T1, Glycine receptor subunit alpha-1 (Rattus norvegicus) (UniProt P07727)", "T1 sequence (whole entry)": "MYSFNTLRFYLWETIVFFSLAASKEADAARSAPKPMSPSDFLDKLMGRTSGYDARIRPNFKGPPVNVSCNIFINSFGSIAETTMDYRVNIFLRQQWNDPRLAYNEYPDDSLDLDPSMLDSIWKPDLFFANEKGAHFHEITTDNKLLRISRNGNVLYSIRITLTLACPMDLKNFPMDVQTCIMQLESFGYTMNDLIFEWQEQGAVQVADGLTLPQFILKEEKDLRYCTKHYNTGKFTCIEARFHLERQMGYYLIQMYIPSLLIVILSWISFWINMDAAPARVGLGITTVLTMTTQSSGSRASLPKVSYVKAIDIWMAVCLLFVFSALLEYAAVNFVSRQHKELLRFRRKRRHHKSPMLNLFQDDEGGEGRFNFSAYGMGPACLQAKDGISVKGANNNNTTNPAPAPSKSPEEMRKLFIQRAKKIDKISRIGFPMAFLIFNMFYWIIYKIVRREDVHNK", "assay": "Displacement of [3H]glycine from rat brain strychnine sensitive glycine receptor at 100 uM", "method_in_brief": "as §3"}, "Rattus norvegicus [21]": {"test_system": "Rattus norvegicus", "assay": "Antinociceptive activity in Sprague-Dawley rat assessed as reversal of PGE2-induced thermal hypersensitivity at 100 mg/kg after 0.5 hrs", "format": "functional, organism-based", "design": "dose 100 mg/kg", "method_in_brief": "as §5"}}, "note": "Activity calls are given as the source filed them."}
{"smiles": "CC(C)OC(=O)OCOP(=O)(CCN1CCCNc2c1c(=O)c2=O)OCOC(=O)OC(C)C", "values": [{"measurement": "remaining at 4 h", "setting": "[1]", "result": 100, "unit": "%"}, {"measurement": "remaining at 4 h", "setting": "[2]", "result": 100, "unit": "%"}, {"measurement": "remaining at 4 h", "setting": "[3]", "result": 100, "unit": "%"}, {"measurement": "remaining at 4 h", "setting": "[4]", "result": 94.1, "unit": "%"}, {"measurement": "remaining at 4 h", "setting": "[5]", "result": 97.7, "unit": "%"}]}
{"smiles": "O=c1c2c(c1=O)N(CCP(=O)(O)O)CCCN2", "note": "[PERZINFOTEL]", "values": [{"measurement": "AUC(0-t) at 4 h", "setting": "[6]", "result": 342, "unit": "ng·h/mL"}, {"measurement": "Drug uptake", "setting": "Plasma [7]", "result": 98, "unit": "%"}, {"measurement": "Drug uptake", "setting": "Plasma [8]", "result": 88, "unit": "%"}, {"measurement": "Activity", "setting": "Rattus norvegicus [9]", "result": 6, "unit": "%"}, {"measurement": "Cmax", "setting": "[10]", "result": 218, "unit": "ng/mL"}, {"measurement": "Drug uptake", "setting": "Brain [11]", "result": 88, "unit": "%"}, {"measurement": "Tmax", "setting": "[12]", "result": 30, "unit": "min"}, {"measurement": "Drug uptake", "setting": "Blood [13]", "result": 98, "unit": "%"}, {"measurement": "Activity", "setting": "Brain [14]", "result": 98, "unit": "%"}, {"measurement": "half-life", "setting": "[15]", "result": 78, "unit": "min"}, {"measurement": "AUC(0-last)", "setting": "[16]", "result": 342, "unit": "ng·h/mL"}, {"measurement": "IC50", "setting": "Glutamate NMDA receptor", "result": 0.023, "unit": "µM"}, {"measurement": "Drug uptake", "setting": "Blood [17]", "result": 88, "unit": "%"}, {"measurement": "ED50", "setting": "Rattus norvegicus [18]", "result": 35, "unit": "mg/kg"}, {"measurement": "Activity", "setting": "Rattus norvegicus [19]", "result": 17, "unit": "%"}, {"measurement": "Activity", "setting": "[20]", "result": 33, "unit": "%"}, {"measurement": "Activity", "setting": "Rattus norvegicus [21]", "result": "Active"}]}
